Consider 4 compounds from ChEMBL document CHEMBL3774346, “Rational design, synthesis and biological evaluation of 1,3,4-oxadiazole pyrimidine derivatives as novel pyruvate dehydrogenase complex E1 inhibitors” (Bioorg Med Chem, 2016).

Experiment [1] is described as follows: Inhibition of Escherichia coli PDHc-E1 expressed in Escherichia coli TB1 using sodium pyruvate as substrate and ThDP after 3 mins by 2,6-DCPIP based microplate reader method. Summed up: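 The enzyme (7.1 µM) was preincubated 3 min at 37 °C with varied inhibitor in 50 mM K3PO4 pH 7.2, 2.0 mM pyruvate and 0.8 mM 2,6-DCPIP. ThDP (0–200 µM) started the reaction, read as A600 decrease. IC50 came from a Hill fit of initial rates.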

Experiment [2] is described as follows: Antibacterial activity against Synechocystis sp. PCC 6803. Type of experiment: functional.
Experiment [3] in a line: Antibacterial activity against Synechocystis sp. PCC 6803 at 10 uM. Type of experiment: functional.
For experiment [4], the system named is Alternaria solani. Briefly: Antifungal activity against Alternaria solani at 100 ug/ml. Type of experiment: functional.
Experiment [5] concerns Rhizoctonia solani. Briefly: Antifungal activity against Rhizoctonia solani at 100 ug/ml. Type of experiment: functional.
The subject of experiment [6] is Botrytis cinerea. Briefly: Antifungal activity against Botrytis cinerea at 100 ug/ml. Type of experiment: functional.
In experiment [7] the test system is Colletotrichum orbiculare. Briefly: Antifungal activity against Colletotrichum orbiculare at 100 ug/ml. Type of experiment: functional.
For experiment [8], the system named is Escherichia coli. Briefly: Inhibition of Escherichia coli PDHc-E1 expressed in Escherichia coli TB1 at 100 uM using sodium pyruvate as substrate after 3 mins by 2,6-DCPIP based microplate reader method.
For experiment [9], the target named is T1, Pyruvate dehydrogenase E1 component subunit alpha, somatic form, mitochondrial (Sus scrofa) (UniProt P29804).
T1 sequence (whole entry): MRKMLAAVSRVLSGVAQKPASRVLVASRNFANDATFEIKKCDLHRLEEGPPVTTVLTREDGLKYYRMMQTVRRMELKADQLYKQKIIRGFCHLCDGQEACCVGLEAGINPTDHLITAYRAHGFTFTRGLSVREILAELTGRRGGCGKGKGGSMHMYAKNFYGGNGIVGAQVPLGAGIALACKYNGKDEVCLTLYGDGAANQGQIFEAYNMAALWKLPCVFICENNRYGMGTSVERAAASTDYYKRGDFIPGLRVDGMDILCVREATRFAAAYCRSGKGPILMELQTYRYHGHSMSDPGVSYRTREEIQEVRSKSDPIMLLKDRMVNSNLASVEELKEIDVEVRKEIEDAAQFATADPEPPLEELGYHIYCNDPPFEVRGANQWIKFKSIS
Briefly: Inhibition of pig heart PDHc-E1 using sodium pyruvate as substrate at 100 uM after 3 mins by 2,6-DCPIP based microplate reader method.

Experiment [10] in a line: Inhibition of Escherichia coli PDHc-E1 E571A mutant expressed in Escherichia coli TB1 using sodium pyruvate as substrate and ThDP after 3 mins by 2,6-DCPIP based microplate reader method. Put shortly: (§1)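 Point mutants were made by PCR mutagenesis on a pMAL-c2x-PDHc-E1 template, DpnI-digested and passed through DH5α. […] Assays used 7.1 µM enzyme, 50 mM K3PO4 pH 7.2, 2.0 mM pyruvate and 0.8 mM DCPIP, with 3 min preincubation at 37 °C and ThDP (0–200 µM) start. A600 was read and IC50 taken by Hill fit.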

A short description of experiment [11]: Inhibition of Escherichia coli PDHc-E1 V192A mutant expressed in Escherichia coli TB1 using sodium pyruvate as substrate and ThDP after 3 mins by 2,6-DCPIP based microplate reader method. Put shortly:
as §1

A short description of experiment [12]: Inhibition of Escherichia coli PDHc-E1 M194A mutant expressed in Escherichia coli TB1 using sodium pyruvate as substrate and ThDP after 3 mins by 2,6-DCPIP based microplate reader method. Put shortly:
as §1

Experiment [13] is described as follows: Inhibition of Escherichia coli PDHc-E1 F602A mutant expressed in Escherichia coli TB1 using sodium pyruvate as substrate and ThDP after 3 mins by 2,6-DCPIP based microplate reader method. Summed up: as §1
Experiment [14] in a line: Inhibition of Escherichia coli PDHc-E1 E522A mutant expressed in Escherichia coli TB1 using sodium pyruvate as substrate and ThDP after 3 mins by 2,6-DCPIP based microplate reader method. Put shortly: as §1
Experiment [15] in a line: Inhibition of Escherichia coli TB1 PDHc-E1 H106A mutant expressed in Escherichia coli TB1 using sodium pyruvate as substrate and ThDP after 3 mins by 2,6-DCPIP based microplate reader method. Summed up:
as §1

The nature of experiment [16]: Inhibition of Escherichia coli TB1 PDHc-E1 K392A mutant expressed in Escherichia coli TB1 using sodium pyruvate as substrate and ThDP after 3 mins by 2,6-DCPIP based microplate reader method. Summed up:
as §1

The test system of experiment [17] is Escherichia coli. Briefly: Selectivity index, ratio of IC50 for Escherichia coli PDHc-E1 K392A mutant to IC50 for Escherichia coli WT PDHc-E1.
Experiment [18] concerns Escherichia coli. Briefly: Selectivity index, ratio of IC50 for Escherichia coli PDHc-E1 H106A mutant to IC50 for Escherichia coli WT PDHc-E1.

One may read the IC50 as the concentration that inhibits the measured activity by half. Lower therefore signals higher potency. As usually defined, the EC50 is the concentration giving half of the maximal effect. Read a high EC50 as a less potent agent. As a reminder, the inhibition is the drop in the measured response relative to a control, in per cent. High values mean a response far below the control, low ones a response near the control. In experiment [1], `Cc1ncc(Cn2cc(CSc3nnc(-c4sc(N)nc4C)o3)nn2)c(N)n1` displayed an IC50 of 4.36 µM. In addition, in experiment [2], the midpoint of the response, the EC50, lay at 1.63 µM. 10 µM produced 90% inhibition in [3]. In addition, the inhibition at 100 µg/mL in [4] was determined as 56%; in [5], 11%; in [6], 31%; in experiment [7], 24%. Besides, the inhibition in [8] worked out at 100%; in [9], 27.1%.

For `CNc1nc(C)c(-c2nnc(SCc3cn(Cc4cnc(C)nc4N)nn3)o2)s1`, in experiment [1], the IC50 amounted to 6.62 µM. For the same compound, the EC50 in [2] was found to be 1.51 µM. Further, testing at 10 µM in experiment [3] gave an inhibition of 90%. Further, the inhibition at 100 µg/mL in [4] was found to be 44%; in [5], 11%; in [6], 31%; in experiment [7], 26%. The inhibition in [8] was 100%; in [9], 15.6%.

With `Cc1ncc(Cn2cc(CSc3nnc(-c4sc(N)nc4C(F)(F)F)o3)nn2)c(N)n1`, the IC50 in experiment [1] worked out at 3.94 µM. Also, it took 1.61 µM to reach a half-maximal effect in [2] (EC50). The inhibition at 10 µM in experiment [3] was 90%. The inhibition at 100 µg/mL in experiment [4] was 53%; in experiment [5], 11%; in [6], 60%; in experiment [7], 25%. The values for the inhibition in experiment [8] and in [9] were 100% and 28.3%, respectively.

On to `CNc1nc(C(F)(F)F)c(-c2nnc(SCc3cn(Cc4cnc(C)nc4N)nn3)o2)s1`, for which the IC50 stood at 0.97 µM in experiment [1]; 5.02 µM in [10]; 33.2 µM in experiment [11]; 19.1 µM in experiment [12]; 5.08 µM in experiment [13]; 10.8 µM in experiment [14]. For the same compound, the IC50 was determined as 11.6 µM in experiment [15] and 20.4 µM in experiment [16]. The compound further registered an EC50 in [2] of 0.83 µM. At 10 µM the inhibition in experiment [3] was 90%. Further, the inhibition at 100 µg/mL in experiment [4] was 41%; in experiment [5] it was 14%; in [6], 50%; in [7] it was 36%. Moreover, the inhibition in experiment [8] came to 100%; in experiment [9], 26.1%. Also, the Ratio IC50 came out at 20 in [17] and 11 in experiment [18].
